In ChEMBL document CHEMBL4014281, “Design, synthesis and biological evaluation of gentiopicroside derivatives as potential antiviral inhibitors” (Eur J Med Chem, 2017):
Active and inactive are the calls of the source. No cut-off for these calls is given here.

Columns and labels:
Hepatitis C virus [1] = assay: Antiviral activity against HCV pseudoparticle harboring HCV envelope protein E1 and E2 assessed as inhibition of pseudoparticle entry into human Huh7 cells at 1 uM measured after 3 days by Bright-Glo luciferase reporter gene assay relative to control; format: functional, Hepacivirus hominis; details: Huh-7, 72 h
Procedure, shortened: (§1)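 HCV pseudoparticle entry screen with each compound at 1 µM and 5 µM in 1% DMSO. DMSO-only wells set maximum entry (negative control); echinocystic acid served as the entry-blocking positive control.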

[2] = test system: Influenza A virus (A/WSN/1933(H1N1)); assay: Antiviral activity against Influenza A virus (A/WSN/1933(H1N1)) infected in MDCK cells assessed as reduction in virus-induced cytopathic effect at 50 uM after 40 hrs by CellTiter-Glo assay; format: functional, cell-based
Procedure, shortened: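 Single-concentration screen: overnight-seeded MDCK cells were infected (MOI 0.1) in DMEM/1% FBS with […] TPCK-trypsin, compound at 1% final DMSO. CellTiter-Glo read-out after 40 h. Oseltamivir positive control; triplicate experiments, standard deviations shown.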

MDCK = assay: Cytotoxicity against MDCK cells at 50 uM after 40 hrs by CellTiter-Glo assay; format: cell-based, Canis lupus familiaris; details: dog
Procedure, shortened: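 Uninfected MDCK cells grown overnight, then cultured 40 h in 1% FBS medium with test compound (50 μM in screen). Viability read by CellTiter-Glo luminescence. DMSO as negative control. Triplicate experiments, standard deviations shown.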

[3] = Antiviral activity against Influenza A virus (A/WSN/1933(H1N1)) infected in MDCK cells assessed as reduction in virus-induced cytopathic effect after 40 hrs by CellTiter-Glo assay; format: functional, cell-based
Procedure, shortened: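 MDCK cells were seeded and incubated overnight, then infected (MOI 0.1) in DMEM with 1% FBS, […] TPCK-trypsin and compound dose series at 1% final DMSO. Cell viability was read by CellTiter-Glo luminescence after 40 h. IC50 is the concentration giving 50% inhibition of viral replication; oseltamivir was the positive control.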

[4] = test system: Influenza A virus (A/WSN/1933(H1N1)); assay: Antiviral activity against Influenza A virus (A/WSN/1933(H1N1)) infected in MDCK cells assessed as reduction in virus-induced cytopathic effect at 50 uM by microscopic method; format: functional, cell-based
Procedure, shortened: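 CPE in compound-treated infected MDCK wells was inspected directly by light microscopy, with DMSO-treated infected wells as comparator.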

Hepatitis C virus [5] = assay: Antiviral activity against HCV pseudoparticle harboring HCV envelope protein E1 and E2 assessed as inhibition of pseudoparticle entry into human Huh7 cells at 5 uM measured after 3 days by Bright-Glo luciferase reporter gene assay relative to control; format: functional, Hepacivirus hominis; details: Huh-7, 72 h; procedure, shortened: as §1
Hepatitis C virus [6] = assay: Antiviral activity against HCV pseudoparticle harboring HCV envelope protein E1 and E2 assessed as inhibition of pseudoparticle entry into human Huh7 cells measured after 3 days by Bright-Glo luciferase reporter gene assay; format: functional; details: Hepacivirus hominis

C=C[C@@H]1C2=CCOC(=O)C2=CO[C@H]1O[C@@H]1O[C@H](COC(=O)c2ccccc2)[C@@H](OS(C)(=O)=O)[C@H](OC(=O)c2ccccc2)[C@H]1OC(=O)c1ccccc1
inhibition at 1 µM (Hepatitis C virus [1]): 38.2%
Activity [2]: Active
Activity (MDCK): Non-Toxic
IC50 [3]: 39.5 µM
Activity [4]: Active
inhibition at 5 µM (Hepatitis C virus [5]): 40.4%
inhibition (Hepatitis C virus [6]): Dose-dependent effect

C=C[C@@H]1C2=CCOC(=O)C2=CO[C@H]1O[C@@H]1O[C@H](COC(=O)c2ccccc2)[C@H](SC(C)=O)[C@H](OC(=O)c2ccccc2)[C@H]1OC(=O)c1ccccc1
inhibition at 1 µM (Hepatitis C virus [1]): 9.5%
inhibition at 5 µM (Hepatitis C virus [5]): 26.6%

C=C[C@@H]1C2=CCOC(=O)C2=CO[C@H]1O[C@@H]1O[C@H](CF)[C@@H](OC(C)=O)[C@H](OC(C)=O)[C@H]1OC(C)=O
inhibition at 1 µM (Hepatitis C virus [1]): 1.1%
inhibition at 5 µM (Hepatitis C virus [5]): 7.8%

CC1(C)CC[C@]2(C(=O)O)[C@H](O)C[C@]3(C)C(=CC[C@@H]4[C@@]5(C)CC[C@H](O)C(C)(C)[C@@H]5CC[C@]43C)[C@@H]2C1
inhibition at 1 µM (Hepatitis C virus [1]): 30.7%
inhibition at 5 µM (Hepatitis C virus [5]): 69.6%

C=C[C@@H]1C2=CCOC(=O)C2=CO[C@H]1O[C@@H]1O[C@H](CNC(C)=O)[C@@H](O)[C@H](O)[C@H]1O
inhibition at 1 µM (Hepatitis C virus [1]): 0.2%
inhibition at 5 µM (Hepatitis C virus [5]): 11.2%

C=C[C@@H]1C2=CCOC(=O)C2=CO[C@H]1O[C@@H]1O[C@H](COC(=O)c2ccccc2)[C@@H](F)[C@H](OC(=O)c2ccccc2)[C@H]1OC(=O)c1ccccc1
Activity [2]: Active
Activity (MDCK): Non-Toxic

C=C[C@@H]1C2=CCOC(=O)C2=CO[C@H]1O[C@@H]1O[C@H](CO)[C@H](S)[C@H](O)[C@H]1OC(=O)c1ccccc1
inhibition at 1 µM (Hepatitis C virus [1]): 0.3%
inhibition at 5 µM (Hepatitis C virus [5]): 4.5%

C=C[C@@H]1C2=CCOC(=O)C2=CO[C@H]1O[C@@H]1O[C@H](CF)[C@@H](O)[C@H](O)[C@H]1O
inhibition at 1 µM (Hepatitis C virus [1]): 0.3%
inhibition at 5 µM (Hepatitis C virus [5]): 1%

C=C[C@@H]1C2=CCOC(=O)C2=CO[C@H]1O[C@@H]1O[C@H](CNC(C)=O)[C@@H](OC(C)=O)[C@H](OC(C)=O)[C@H]1OC(C)=O
inhibition at 1 µM (Hepatitis C virus [1]): 9.1%
inhibition at 5 µM (Hepatitis C virus [5]): 8.8%

C=C[C@@H]1C2=CCOC(=O)C2=CO[C@H]1O[C@@H]1O[C@H](CSC)[C@@H](O)[C@H](O)[C@H]1O
inhibition at 1 µM (Hepatitis C virus [1]): 14.9%
Activity [2]: Active
Activity (MDCK): Non-Toxic
inhibition at 5 µM (Hepatitis C virus [5]): 21%

C=C[C@@H]1C2=CCOC(=O)C2=CO[C@H]1O[C@@H]1O[C@H](CS)[C@@H](O)[C@H](O)[C@H]1O
inhibition at 1 µM (Hepatitis C virus [1]): 0.2%
Activity [2]: Active
Activity (MDCK): Non-Toxic
inhibition at 5 µM (Hepatitis C virus [5]): 0.1%

C=C[C@@H]1C2=CCOC(=O)C2=CO[C@H]1O[C@@H]1O[C@H](CO)[C@@H](F)[C@H](O)[C@H]1O
inhibition at 1 µM (Hepatitis C virus [1]): 0.9%
inhibition at 5 µM (Hepatitis C virus [5]): 45.9%
inhibition (Hepatitis C virus [6]): Dose-dependent effect

C=C[C@@H]1C2=CCOC(=O)C2=CO[C@H]1O[C@@H]1O[C@H](COC(=O)c2ccccc2)[C@@H](N=[N+]=[N-])[C@H](OC(=O)c2ccccc2)[C@H]1OC(=O)c1ccccc1
inhibition at 1 µM (Hepatitis C virus [1]): 0.1%
inhibition at 5 µM (Hepatitis C virus [5]): 4.7%

C=C[C@@H]1C2=CCOC(=O)C2=CO[C@H]1O[C@@H]1O[C@H](CSC(C)=O)[C@@H](OC(C)=O)[C@H](OC(C)=O)[C@H]1OC(C)=O
inhibition at 1 µM (Hepatitis C virus [1]): 30.4%
Activity [2]: Active
Activity (MDCK): Non-Toxic
inhibition at 5 µM (Hepatitis C virus [5]): 21.7%

C=C[C@@H]1C2=CCOC(=O)C2=CO[C@H]1O[C@@H]1O[C@H](CO)[C@@H](O)[C@H](O)[C@H]1O [GENTIOPICROSIDE]
inhibition at 1 µM (Hepatitis C virus [1]): 0.6%
inhibition at 5 µM (Hepatitis C virus [5]): 2.1%

C=C[C@@H]1C2=CCOC(=O)C2=CO[C@H]1O[C@@H]1O[C@H](CO)[C@H](N=[N+]=[N-])[C@H](O)[C@H]1O
inhibition at 1 µM (Hepatitis C virus [1]): 11.7%
Activity [2]: Active
Activity (MDCK): Non-Toxic
inhibition at 5 µM (Hepatitis C virus [5]): 23.3%

C=C[C@@H]1C2=CCOC(=O)C2=CO[C@H]1O[C@@H]1OC(COC(=O)c2ccccc2)=C[C@H](OC(=O)c2ccccc2)[C@H]1OC(=O)c1ccccc1
inhibition at 1 µM (Hepatitis C virus [1]): 0.5%
Activity [2]: Active
Activity (MDCK): Non-Toxic
IC50 [3]: 44 µM
inhibition at 5 µM (Hepatitis C virus [5]): 40.3%
inhibition (Hepatitis C virus [6]): Dose-dependent effect

C=C[C@@H]1C2=CCOC(=O)C2=CO[C@H]1O[C@@H]1O[C@H](COC(=O)c2ccccc2)[C@@H](SC(C)=O)[C@H](OC(=O)c2ccccc2)[C@H]1OC(=O)c1ccccc1
inhibition at 1 µM (Hepatitis C virus [1]): 0.2%
inhibition at 5 µM (Hepatitis C virus [5]): 45.1%
inhibition (Hepatitis C virus [6]): Dose-dependent effect

C=C[C@@H]1C2=CCOC(=O)C2=CO[C@H]1O[C@@H]1O[C@H](CO)[C@@H](N=[N+]=[N-])[C@H](O)[C@H]1O
inhibition at 1 µM (Hepatitis C virus [1]): 0.2%
Activity [2]: Active
Activity (MDCK): Non-Toxic
inhibition at 5 µM (Hepatitis C virus [5]): 0.4%

CCOC(=O)C1=C[C@@H](OC(CC)CC)[C@H](NC(C)=O)[C@@H](N)C1 [OSELTAMIVIR]
IC50 [3]: 33.6 µM

C=C[C@@H]1C2=CCOC(=O)C2=CO[C@H]1O[C@@H]1O[C@H](COC(=O)c2ccccc2)[C@H](F)[C@H](OC(=O)c2ccccc2)[C@H]1OC(=O)c1ccccc1
inhibition at 1 µM (Hepatitis C virus [1]): 0.1%
inhibition at 5 µM (Hepatitis C virus [5]): 0.2%

C=C[C@@H]1C2=CCOC(=O)C2=CO[C@H]1O[C@@H]1O[C@H](CSC)[C@@H](OC(C)=O)[C@H](OC(C)=O)[C@H]1OC(C)=O
Activity [2]: Active
Activity (MDCK): Non-Toxic

C=C[C@@H]1C2=CCOC(=O)C2=CO[C@H]1O[C@@H]1O[C@H](COC(c2ccccc2)(c2ccccc2)c2ccccc2)[C@@H](O)[C@H](O)[C@H]1O
Activity (MDCK): Toxic

C=C[C@@H]1C2=CCOC(=O)C2=CO[C@H]1O[C@@H]1O[C@H](CO)[C@@H](S)[C@H](O)[C@H]1O
inhibition at 1 µM (Hepatitis C virus [1]): 5.6%
inhibition at 5 µM (Hepatitis C virus [5]): 18.6%

C=C[C@@H]1C2=CCOC(=O)C2=CO[C@H]1O[C@@H]1O[C@H](COC(=O)c2ccccc2)[C@@H](O)[C@H](OC(=O)c2ccccc2)[C@H]1OC(=O)c1ccccc1
inhibition at 1 µM (Hepatitis C virus [1]): 0.7%
inhibition at 5 µM (Hepatitis C virus [5]): 8.1%

C=C[C@@H]1C2=CCOC(=O)C2=CO[C@H]1O[C@@H]1O[C@H](CO)[C@H](F)[C@H](O)[C@H]1O
inhibition at 1 µM (Hepatitis C virus [1]): 0.7%
Activity [2]: Active
Activity (MDCK): Non-Toxic
IC50 [3]: 45.2 µM
inhibition at 5 µM (Hepatitis C virus [5]): 13.3%

C=C[C@@H]1C2=CCOC(=O)C2=CO[C@H]1O[C@@H]1O[C@H](COC(=O)c2ccccc2)[C@H](N=[N+]=[N-])[C@H](OC(=O)c2ccccc2)[C@H]1OC(=O)c1ccccc1
inhibition at 1 µM (Hepatitis C virus [1]): 0.2%
inhibition at 5 µM (Hepatitis C virus [5]): 17.9%
